Screening results deposited in PubChem BioAssay by several laboratories.
Most compounds without a hit are left out; they make up all but 1.9% or so of the library.
proCasp3 act – activates human procaspase-3. P42574. 0.11% of 330,000 active. recombinant procaspase-3 D3A, Ac-DEVD-pNA absorbance 405 nm. activation, % at 8.5 µM;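 active = activation above the mean of all tested compounds plus 3 SD, cut at about 21% in these data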;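 note: 0% = DMSO alone and 100% = DMSO wells spiked with extra 5 µM PC-3 D3A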
Target sequence (P42574 whole entry D9A/D28A/D175A): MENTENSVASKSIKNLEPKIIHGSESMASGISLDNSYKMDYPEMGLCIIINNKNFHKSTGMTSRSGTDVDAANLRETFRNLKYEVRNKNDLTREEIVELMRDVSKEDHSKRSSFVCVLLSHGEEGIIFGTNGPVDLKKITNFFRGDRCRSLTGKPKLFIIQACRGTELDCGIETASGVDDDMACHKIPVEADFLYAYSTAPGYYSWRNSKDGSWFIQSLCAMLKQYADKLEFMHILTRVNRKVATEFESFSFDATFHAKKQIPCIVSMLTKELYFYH
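material = Procaspase-3 D3A mutant | probe or stimulus = Ac-DEVD-pNA | compound = single dose, 8.5 µM nominal compound, 0.8% DMSO | timing = 1 h preincubation, 2 h reaction | measured by = 405 nm absorbance of p-nitroaniline, reads at 0 and 120 min | benchmarks = DMSO-only low control, 5 µM PC-3 D3A high control | repeats = singlicate, each compound tested once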
proCasp7 act – counter-screen: procaspase-7 (human) activation | P55210 | recombinant procaspase-7, Ac-DEVD-pNA absorbance 405 nm; D23A/D198A/D206A triple mutant, cannot self-cleave; scale: DMSO 0, 5 µM enzyme 100 | activation, % at 8.5 µM | 0.093% of 330,000 active | AID 463210;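 active = percent activation above the screen-wide mean plus 3 SD, cut at about 25% in these data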
Target sequence (P55210 whole entry D23A/D198A/D206A): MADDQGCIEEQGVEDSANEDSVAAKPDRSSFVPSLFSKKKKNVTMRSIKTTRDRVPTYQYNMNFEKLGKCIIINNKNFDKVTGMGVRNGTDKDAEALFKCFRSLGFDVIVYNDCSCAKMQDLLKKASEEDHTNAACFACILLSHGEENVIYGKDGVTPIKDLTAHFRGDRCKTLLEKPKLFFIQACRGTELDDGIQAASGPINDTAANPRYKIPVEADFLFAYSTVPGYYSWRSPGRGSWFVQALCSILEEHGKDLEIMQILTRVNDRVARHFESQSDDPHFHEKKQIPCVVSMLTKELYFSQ
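Detection: p-Nitroaniline absorbance at 405 nm, read at 0 and 120 min; system: Uncleavable procaspase-7 mutant enzyme; evaluation: % activation from two-timepoint absorbance difference, scaled to controls; times: 1 h enzyme–compound preincubation and 2 h substrate reaction, both 25 °C; buffer or medium: Zinc-free HEPES pH 7.4 with 300 mM NaCl, 0.01% Triton X-100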
Calb FLC – affects C. albicans growth with fluconazole; growth inhibition, % (concentration not given with the values); AID 1979; C. albicans CaCi-2 + fluconazole, Alamar Blue growth, 48 h; 0.57% of 300,000 active;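 active = growth inhibition above about 58% in most replicates, limit read from the data, passing the limit was not always enough; inconclusive = exactly half the replicates above a set limit; inactive = most replicates below a set limit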;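 note: all wells also contain fluconazole at 8 µg/ml as a sub-toxic cotreatment; 0% = median of DMSO wells and 100% = median of geldanamycin control wells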
Neddylation inh – blocks human cullin neddylation; P61081+Q13564; TR-FRET cullin neddylation, biochemical; inhibition, % at 25 µM; 0.58% of 360,000 active; AID 651699; in the data active = inhibition above about 36%
GAA850 FXN act – increases GAA850 frataxin promoter reporter activity; HEK293 lucGAA850 FXN promoter luciferase reporter, 24 h; percent of 10 µM SAHA response; activation, % at 6 µM; 0.56% of 360,000 active;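 active = activation above the average of all compounds screened plus 3 SD, cutoff fixed separately per campaign, cut at about 7.5% in these data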;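 note: 0% = DMSO wells and 100% = 10 µM SAHA wells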
HIF activator – HIF pathway transcriptional activation; U2OS HRE-luciferase reporter, luminescence; normalized: DMSO 0%, desferrioxamine 100%; activation, % at 7.5 µM (by protocol); 0.32% of 300,000 active;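 active = mean activation of at least 10% of the iron chelator positive control signal, with at least half of replicates also reaching 10%; inconclusive = mean and replicate majority disagree about reaching 10%; inactive = mean and most replicates under 10%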
PC3 dual counter – activates human procaspase-3, dual activator counter-screen | AID 493114 | activation, % at 8.5 µM | shares compounds with proCasp7 act | recombinant PC-3 D3A, Ac-DEVD-pNA absorbance 405 nm; aspartates 9, 28, 175 changed to alanine; 100% = enzyme control | 290 tested, under 10 active;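 active = mean percent activation across triplicates above a set limit taken from the earlier primary procaspase-3 screen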;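 note: 0% = DMSO wells and 100% = DMSO wells with 5 µM added PC-3 D3A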
PC7 dual conf – procaspase-7 (human) activation, dual activator confirmation | shares compounds with proCasp7 act | AID 493115 | activation, % at 8.5 µM | recombinant procaspase-7, Ac-DEVD-pNA absorbance 405 nm; D23A/D198A/D206A mutant that cannot self-cleave | 290 tested, under 10 active;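 active = mean activation above a set limit carried over from the earlier primary screen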;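 note: 0% = DMSO only and 100% = DMSO with added 5 µM PC-7 enzyme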
Starred values were filed as active, the others as inactive; ? = inconclusive; · = no result given.

SMILES	proCasp3 act	proCasp7 act	Calb FLC	Neddylation inh	GAA850 FXN act	HIF activator	PC3 dual counter	PC7 dual conf
COCCNc1oc(/C=C/c2ccccc2)nc1C#N	-2.5	3.5	-7.3	10.3	4.7	2.2	·	·
COc1ccc(-c2cc(C(=O)OC3CCOC3=O)c3ccccc3n2)cc1OC (stereo not drawn)	27.2*	27.6*	5.3	18.5	1.5	0.1	15.2	10.4
COc1cccc(-c2cc3nc(-c4ccccc4)cc(N4CCC5(CC4)OCCO5)n3n2)c1	31.7*	38.1*	11.1	-133.9	-0.8	0.2	-30.0	-36.9
O=c1oc2ccccc2cc1-c1nc2c(s1)CCCC2	8.8	96.5*	-14.2	·	-0.4	-1.1	-28.7	-36.4
O=c1oc2cc(O)ccc2c2oc3cc(O)ccc3c12	-1.2	26.2*	-14.0	·	2.7	-0.3	-27.7	-35.5
OCCCNc1ncnc2c1cnn2-c1ccc(Cl)cc1	9.9	2.3	-4.2	20.6	-1.3	-15.0	·	·
c1ccc2c(c1)oc1c(N3CCOCC3)ncnc12	-0.7	-2.7	0.4	4.6	0.6	1.0	·	·
CCOC(=O)c1cc(-c2ccc3c(c2)OCCO3)nc2c1c(C)nn2CCC#N	25.2*	53.9*	-2.6	·	1.6	0.1	-28.7	-35.0
O=C(Oc1cccc2cccnc12)c1ccc2c(c1)OCCO2	2.9	-1.6	-4.8	-5.3	-0.3	0.9	·	·
COc1ccc(Br)c(OC)c1C(=O)NC(=O)Nc1nc(C)cc(C)n1	-1.8	5.6	9.1	2.0	-1.6	·	·	·
COc1ccc2nc(NC(=O)c3sc4nc(C)cc(C)c4c3N)sc2c1	21.1	71.5*	-1.3	·	3.7	0.9	-28.5	-35.8
O=C(CN1CCCC1c1cccs1)Nc1cc(S(=O)(=O)N2CCCCC2)ccc1Cl (stereo not drawn)	·	·	·	-2.2	-0.2	·	·	·
NS(=O)(=O)c1ccc(N2N=C(c3ccccc3)CC2c2cccc(Cl)c2)cc1 (stereo not drawn)	38.7*	44.1*	·	·	-1.2	·	-30.7	-32.9
Cc1ccccc1CN1CCNC(=O)C1CC(=O)NCCN1CCCCC1=O (stereo not drawn)	-2.9	-4.7	-1.0	3.1	0.2	-0.5	·	·
O=c1[nH]cnc2sc3c(c12)CN(Cc1ccccc1)CC3	0.9	3.2	-1.6	·	-0.5	-1.2	·	·
O=C(NCc1cccnc1)c1ccc2sc([C@@H]3O[C@H](CO)[C@H](O)[C@H](O)[C@H]3O)nc2c1	·	·	·	0.7	2.1	·	·	·
Cc1noc(C)c1NC(=O)N(C)C[C@@H]1OCc2cnnn2CCCC(=O)N([C@H](C)CO)C[C@@H]1C	·	·	·	-3.8	0.4	·	·	·
O=C(COC(=O)Cc1ccccc1[N+](=O)[O-])NNC(=O)c1ccc([N+](=O)[O-])cc1	-4.3	-2.7	·	-67.9	2.0	·	·	·
C=CCc1c(O)c(CC)cc2c(C)cc(=O)oc12	25.2*	28.3*	16.7	·	2.5	0.3	-29.4	-34.4
CC(NCc1ccccc1)c1ccccc1O (stereo not drawn)	1.5	27.9*	-15.8	0.3	-2.1	0.0	1.7	1.1
C=CCOC(=O)C(C#N)c1nc2ccccc2nc1N1CCCC1 (stereo not drawn)	-8.3	0.6	1.9	25.4	1.5	-0.3	·	·
CCOc1cccc(C2C(C#N)=C(N)Oc3cc(C)[nH]c(=O)c32)c1OCC (stereo not drawn)	7.6	-11.5	0.1	-0.1	-0.2	-0.1	·	·
O=C(NCCc1csc(-c2ccccc2)n1)c1ccco1	-8.7	-0.1	10.7	-6.6	3.3	0.3	·	·
COC(=O)[C@@]12C[C@@H](CC(=O)NCc3ccc(OC)c(OC)c3)C(=O)N(Cc3ccccc3)C1=CCC(C)(C)C2	·	·	·	1.8	·	·	·	·
Oc1c(Cl)cc(Cl)cc1/C=N/NC(=S)NC1CC2C=CC1C2 (stereo not drawn)	42.9*	40.0*	17.5	·	-0.3	2.1	-29.7	-34.5
SMILES	proCasp3 act	proCasp7 act	Calb FLC	Neddylation inh	GAA850 FXN act	HIF activator	PC3 dual counter	PC7 dual conf
O=c1[nH]c(N/N=C\c2ccc3c(c2)OCO3)nc2ccccc12	24.2*	27.5*	-9.5	19.6	1.4	1.0	1.3	-3.0
CN1CCc2c(sc3c2C(=O)NC(c2ccccc2)N3)C1 (stereo not drawn)	-2.6	-6.5	16.4	23.3	0.2	0.5	·	·
O=Nc1c(O)[nH]c2ccc(Cl)c(Cl)c12	·	·	·	-14.2	2.5	·	·	·
Cc1ccc2nc(NCc3ccccc3)c(C#N)cc2c1	9.1	51.7*	-0.9	·	-0.2	1.1	-30.4	-34.8
COc1ccc(C2CC(c3cccc(C(F)(F)F)c3)=NN2c2ccc(S(N)(=O)=O)cc2)cc1 (stereo not drawn)	43.9*	52.9*	·	·	-1.6	·	-30.4	-35.2
CCCNC(=O)c1c(N)n(-c2cc(OC)cc(OC)c2)c2nc3ccccc3nc12	114.8*	28.9*	9.8	·	-3.0	-0.3	-28.5	-35.5
Cc1ccccc1N(C(=O)c1snc(C(N)=O)c1N)C(C(=O)NCc1ccccc1)c1ccc(O)cc1 (stereo not drawn)	-97.9	40.2*	-7.8	-104.5	-4.6	-0.7	-28.0	-35.4
Cc1c(O)nc(SC2CC(=O)N(c3cc(Cl)cc(Cl)c3)C2=O)[nH]c1=O (stereo not drawn)	-9.4	-3.2	1.2	0.3	-0.6	-0.3	·	·
O=C(CN1CCN(Cc2ccccc2Cl)C1=O)NCc1cccnc1	1.1	5.5	0.6	2.0	2.0	0.0	·	·
C=CCNC(=S)N/N=C/c1ccc(-c2cc(Cl)ccc2Cl)o1	1.1	1.2	-2.8	·	1.9	0.2	·	·
COCc1cc(C)nc2sc(C(=O)Nc3ccccc3Br)c(N)c12	6.3	35.9*	0.6	·	4.8	0.6	-28.6	-35.1
COc1c(CC=C(C)C)c(O)cc2oc(=O)c3c4ccc(O)cc4oc3c12	26.6*	27.4*	18.9	·	0.2	1.7	-29.0	-34.8
COc1ccc(C2CC(c3ccccc3)=NN2c2ccc(C(N)=O)cc2)cc1 (stereo not drawn)	30.4*	38.4*	32.4	38.2	1.9	0.3	-28.9	-36.1
COc1ccc(C2CC(c3ccccc3Cl)=NN2c2ccc(S(N)(=O)=O)cc2)cc1 (stereo not drawn)	27.2*	46.7*	·	·	-0.5	·	-29.1	-34.3
COc1cccc(/C=N/NC(=O)COc2cccc3cccnc23)c1O	4.7	-4.6	-7.2	0.3	-0.4	1.8	·	·
COc1cc(/C=C/C(=O)Nc2nc3ccc(S(=O)(=O)N(C)C)cc3s2)cc(OC)c1OC	-18.3	35.1*	-1.1	·	0.5	-0.7	-29.9	-35.3
Cc1noc(C)c1NC(=O)N(C)C[C@@H]1OCc2cn(nn2)CCCC(=O)N([C@H](C)CO)C[C@H]1C	·	·	·	14.1	0.0	·	·	·
